# Laboratory results: paper PMC4894846 (Nature cell biology, 2014)
# Values joined by “and” are separate entries in the source; they are usually repeats but may differ in a detail not shown here. Equal entries are not always repeated.
# Legend:
# [1] = system: TAM-inducible Gpx4−/− cells (Pfa1); test: Rescue of cell death induced by TAM-inducible Gpx4 deletion in Pfa1 cells; format: cell-based, mouse; settings: 1 μM TAM, viability 72 h after knockout induction
# Gpx4−/− cells = test: Lipid peroxidation in Gpx4−/− cells; format: cell-based, mouse; settings: 48 h after knockout induction; Liproxstatin-1 50 nM
# Procedure, shortened: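 Gpx4 loss is induced in TAM-inducible Pfa1 cells grown in dishes in DMEM with 10% FBS. Test compound is present during induction. At 48 h after knockout induction, cells are washed, stained with BODIPY 581/591 C11 for 1 h, and probe oxidation is measured by flow cytometry.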
# Pfa1 cells [2] = test: Cell death elicited by ferroptosis-inducing agents; format: cell-based, mouse; settings: for Prevention of cell death elicited by FINs: erastin 2.5 μM, BSO 20 μM, RSL3 20 nM, DFO 10 μM, Fer1 0.1 μM, αToc 1 μM, Nec1 20 μM, Z-VAD-FMK 50 μM; for Induction of cell death through GSH depletion: Pfa1 cells
# [3] = system: PZL cells (CreERT2;Gpx4fl/fl/Alox15−/−); test: Cell death on TAM-induced Gpx4 deficiency in PZL cells; format: cell-based, mouse
# [4] = system: primary human renal proximal tubule epithelial cells (HRPTEpiCs); test: Viability of HRPTEpiCs treated with RSL3; format: cell-based; settings: 24 h
# Procedure, shortened: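 Primary human renal proximal tubule epithelial cells, cultured per supplier recommendations. Cells are exposed to RSL3 with or without test compound, and viability is read by AquaBluer 24 h after treatment. Mean ± s.d. of n = 3 wells; representative of three independent experiments.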
# CYP450 1A = test: CYP450 inhibition 1A; format: in vitro ADME; settings: read-out: CYP450 inhibition 1A IC50
# L929 cells = test: TNFα/Z-VAD-FMK-induced necroptosis in L929 cells; format: cell-based; settings: Liproxstatin-1 1 μM; TNFα 5 ng ml^−1 + Z-VAD-FMK 50 μM; 8 h
# CYP450 2D6 = CYP450 2D6 (Homo sapiens, UniProt P10635); test: CYP450 inhibition 2D6; format: in vitro ADME; settings: read-out: CYP450 inhibition 2D6 IC50
# Chain of CYP450 2D6 (P10635 whole entry): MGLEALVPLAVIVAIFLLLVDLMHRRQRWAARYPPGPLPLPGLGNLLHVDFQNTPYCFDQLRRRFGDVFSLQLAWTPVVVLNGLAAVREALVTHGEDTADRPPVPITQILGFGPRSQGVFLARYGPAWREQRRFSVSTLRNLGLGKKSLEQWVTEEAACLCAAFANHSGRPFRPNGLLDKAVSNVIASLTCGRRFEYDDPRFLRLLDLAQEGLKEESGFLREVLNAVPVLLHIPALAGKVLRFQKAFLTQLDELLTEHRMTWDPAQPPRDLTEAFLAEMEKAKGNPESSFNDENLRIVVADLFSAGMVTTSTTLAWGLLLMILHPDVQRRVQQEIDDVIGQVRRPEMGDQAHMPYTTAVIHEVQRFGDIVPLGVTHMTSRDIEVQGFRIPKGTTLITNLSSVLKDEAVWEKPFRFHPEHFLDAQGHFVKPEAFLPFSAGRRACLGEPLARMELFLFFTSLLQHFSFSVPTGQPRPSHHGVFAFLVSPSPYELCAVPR
# Pfa1 cells [5] = test: Cell death induced by staurosporine and H2O2; format: cell-based, mouse; settings: Liproxstatin-1 200 nM; staurosporine 0.2 μM, H2O2 200 μM; 24 h
# Procedure, shortened: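 Gpx4-proficient (non-induced) Pfa1 mouse cells, kept in DMEM with 10% FBS. The test compound is given together with the death trigger: BSO 10 μM, erastin 1 μM or RSL3 0.5 μM, or staurosporine 0.2 μM or H2O2 200 μM. Viability is read 24 h after treatment. Mean ± s.d. of n = 3 wells; representative of at least four independent experiments.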
# CreERT2;Gpx4fl/fl mice = test: In vivo rescue of TAM-induced CreERT2; set-up: species or system mouse; settings: 10 mg kg^−1 i.p. daily
# Procedure, shortened: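 CreERT2;Gpx4fl/fl mice receive 0.5 mg TAM in Miglyol on days 1 and 3. From day 4, the test compound (10 mg kg−1) or vehicle (1% DMSO in PBS) is given i.p. once daily, with injections and scoring blinded. Survival is compared by log-rank/Gehan–Breslow–Wilcoxon tests (n = 12 vehicle, n = 13 treated; run twice). Kidney TUNEL+ cells are counted 9 days after TAM.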
# C57BL/6J mice = test: Hepatic ischaemia/reperfusion injury model; format: in vivo, mouse; settings: 90 min ischaemia, 24 h reperfusion
# Procedure, shortened: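 Male C57BL/6J mice, 8–10 weeks old, 22–24 g, randomised; operators blinded. Under xylazine/ketamine, an atraumatic clip is placed across the portal vein, hepatic artery and bile duct above the right lateral lobe branch. Reperfusion follows 90 min of ischaemia. At 24 h, serum ALT/AST is measured and necrotic area is scored (n = 17 and n = 5). Mean ± s.e.m.; one-way ANOVA with Dunnett's post-test.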
# HRPTEpiCs = test: RSL3-induced lipid oxidation in HRPTEpiCs; format: cell-based, human; settings: RSL3 0.2 μM; 24 h
# Procedure, shortened: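 Primary human renal proximal tubule epithelial cells, cultured per supplier recommendations. Cells are treated with RSL3 (0.2 μM) with or without test compound. After 24 h, cells are stained with BODIPY 581/591 C11 for 1 h and lipid oxidation is measured by flow cytometry. Representative of four independent experiments.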
# HepG2 cells = test: Cytotoxicity in HepG2 cells; format: cell-based; settings: 72 h incubation
# Procedure, shortened: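 Cells are incubated with increasing concentrations of the test compound for 72 h. Viability is then read with the AquaBluer live-cell indicator. TC50 is derived by curve fitting.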
# CYP450 3A4 = CYP450 3A4 (Homo sapiens, UniProt P08684); test: CYP450 inhibition 3A4; format: in vitro ADME; settings: read-out: CYP450 inhibition 3A4 IC50
# Chain of CYP450 3A4 (P08684 whole entry): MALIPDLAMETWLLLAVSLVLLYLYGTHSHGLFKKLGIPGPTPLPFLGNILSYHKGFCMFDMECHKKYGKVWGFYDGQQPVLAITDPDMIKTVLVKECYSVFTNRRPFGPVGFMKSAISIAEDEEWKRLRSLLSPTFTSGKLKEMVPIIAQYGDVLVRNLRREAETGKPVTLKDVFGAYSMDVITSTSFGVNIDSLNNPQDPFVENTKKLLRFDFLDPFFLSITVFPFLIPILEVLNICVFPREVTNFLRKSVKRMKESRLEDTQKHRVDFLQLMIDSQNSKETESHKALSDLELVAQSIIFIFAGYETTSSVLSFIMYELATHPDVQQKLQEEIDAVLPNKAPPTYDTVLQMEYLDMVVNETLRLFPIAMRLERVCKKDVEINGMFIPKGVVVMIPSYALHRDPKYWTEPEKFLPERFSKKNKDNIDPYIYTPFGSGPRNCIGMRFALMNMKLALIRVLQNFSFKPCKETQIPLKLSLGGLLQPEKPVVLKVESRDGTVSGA
# CYP450 2C9 = CYP450 2C9 (Homo sapiens, UniProt P11712); test: CYP450 inhibition 2C9; format: in vitro ADME; settings: read-out: CYP450 inhibition 2C9 IC50
# Chain of CYP450 2C9 (P11712 whole entry): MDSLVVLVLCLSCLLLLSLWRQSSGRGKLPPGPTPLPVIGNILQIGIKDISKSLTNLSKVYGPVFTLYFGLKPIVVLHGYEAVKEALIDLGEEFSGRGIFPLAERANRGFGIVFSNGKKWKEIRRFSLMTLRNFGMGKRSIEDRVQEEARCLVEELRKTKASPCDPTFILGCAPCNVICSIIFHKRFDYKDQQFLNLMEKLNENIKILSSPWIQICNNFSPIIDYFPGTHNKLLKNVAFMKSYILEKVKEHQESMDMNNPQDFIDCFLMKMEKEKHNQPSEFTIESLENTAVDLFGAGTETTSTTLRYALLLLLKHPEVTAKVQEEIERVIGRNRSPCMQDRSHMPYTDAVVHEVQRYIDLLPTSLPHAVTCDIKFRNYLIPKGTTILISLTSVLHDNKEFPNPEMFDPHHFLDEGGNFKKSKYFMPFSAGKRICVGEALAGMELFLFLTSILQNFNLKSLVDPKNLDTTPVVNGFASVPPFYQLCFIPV
# hERG channel = hERG channel (Homo sapiens, UniProt Q12809); test: hERG patch clamp assay; format: cell-based; settings: read-out: hERG patch clamp assay IC50
# Chain of hERG channel (Q12809 whole entry): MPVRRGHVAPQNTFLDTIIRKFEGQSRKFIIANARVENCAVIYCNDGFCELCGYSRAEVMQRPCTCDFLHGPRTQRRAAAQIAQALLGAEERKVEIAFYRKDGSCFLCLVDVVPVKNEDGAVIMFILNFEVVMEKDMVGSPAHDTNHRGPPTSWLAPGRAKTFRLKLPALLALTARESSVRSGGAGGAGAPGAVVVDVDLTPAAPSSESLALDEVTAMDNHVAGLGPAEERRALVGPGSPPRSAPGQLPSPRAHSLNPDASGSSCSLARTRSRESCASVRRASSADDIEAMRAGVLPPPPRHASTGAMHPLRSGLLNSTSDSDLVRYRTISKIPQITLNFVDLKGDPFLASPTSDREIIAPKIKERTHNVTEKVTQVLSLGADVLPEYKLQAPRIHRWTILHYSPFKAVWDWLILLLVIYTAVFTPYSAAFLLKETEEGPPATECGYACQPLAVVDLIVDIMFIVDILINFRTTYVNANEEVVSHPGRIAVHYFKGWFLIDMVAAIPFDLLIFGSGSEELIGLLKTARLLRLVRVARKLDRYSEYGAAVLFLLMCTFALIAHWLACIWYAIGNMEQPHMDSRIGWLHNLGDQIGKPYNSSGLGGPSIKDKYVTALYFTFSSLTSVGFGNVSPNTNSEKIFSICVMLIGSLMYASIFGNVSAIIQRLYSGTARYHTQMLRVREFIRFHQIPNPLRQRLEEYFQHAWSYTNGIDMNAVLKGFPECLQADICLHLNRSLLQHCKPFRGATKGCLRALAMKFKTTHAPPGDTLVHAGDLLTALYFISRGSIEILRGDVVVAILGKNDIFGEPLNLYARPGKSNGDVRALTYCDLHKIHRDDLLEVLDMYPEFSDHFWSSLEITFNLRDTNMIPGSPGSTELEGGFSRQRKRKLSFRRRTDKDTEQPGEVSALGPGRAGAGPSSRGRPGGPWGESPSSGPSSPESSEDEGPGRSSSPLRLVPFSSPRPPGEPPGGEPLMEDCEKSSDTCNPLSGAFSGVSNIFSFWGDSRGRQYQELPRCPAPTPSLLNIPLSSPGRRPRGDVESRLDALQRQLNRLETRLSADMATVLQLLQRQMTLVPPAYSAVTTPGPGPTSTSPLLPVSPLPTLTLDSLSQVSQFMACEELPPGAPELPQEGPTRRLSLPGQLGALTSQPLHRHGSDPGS
# CYP450 2C19 = CYP450 2C19 (Homo sapiens, UniProt P33261); test: CYP450 inhibition 2C19; format: in vitro ADME; settings: read-out: CYP450 inhibition 2C19 IC50
# Chain of CYP450 2C19 (P33261 whole entry): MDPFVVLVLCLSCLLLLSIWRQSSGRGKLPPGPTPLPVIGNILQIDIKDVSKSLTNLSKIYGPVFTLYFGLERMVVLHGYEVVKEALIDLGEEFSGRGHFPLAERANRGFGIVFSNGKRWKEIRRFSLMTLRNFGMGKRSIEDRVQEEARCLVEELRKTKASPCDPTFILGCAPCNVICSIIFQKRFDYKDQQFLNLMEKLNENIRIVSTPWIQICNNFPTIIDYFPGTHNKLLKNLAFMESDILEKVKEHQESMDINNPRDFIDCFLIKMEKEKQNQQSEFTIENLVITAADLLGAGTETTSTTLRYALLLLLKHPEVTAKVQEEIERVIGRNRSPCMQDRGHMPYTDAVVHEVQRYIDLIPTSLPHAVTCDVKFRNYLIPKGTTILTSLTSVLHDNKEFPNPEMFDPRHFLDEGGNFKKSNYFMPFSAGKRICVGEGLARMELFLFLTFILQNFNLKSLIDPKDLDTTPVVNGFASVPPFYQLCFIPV
# Mouse pharmacokinetics = format: in vivo
# Rip1−/− cells = test: FIN/RSL3-induced ferroptosis in Rip1−/− cells; format: cell-based; settings: RSL3 1 μM; 6 h pre-treatment; viability at 24 h
compound,measurement,setting,value
CC(=O)N(O)C/C=C/c1cccc(Oc2ccccc2)c1 [BWA4C],Rescue of cell death in response to Gpx4 deletion,[1],prevented cell death
"CCOC(=O)c1ccc(NC2CCCCC2)c(N)c1 [Fer1, ferrostatin-1]",Effect on lipid peroxidation (BODIPY 581/591 C11 oxidation),Gpx4−/− cells,could be ameliorated
same,Prevention of cell death elicited by FINs,Pfa1 cells [2]; 24 h,can be prevented
same,Rescue of cell death in response to Gpx4 deletion,[1],rescued Gpx4^−/− cells from cell death
"CC(=O)N[C@@H](CS)C(=O)O [NAC, N-acetylcysteine]",Rescue of cell death of PZL cells on Gpx4 deficiency,[3],could not be rescued
"COC(=O)c1ccc([C@@H]2c3[nH]c4ccccc4c3C[C@@H](C(=O)OC)N2C(=O)CCl)cc1 [RSL3, (1S, 3R)-RSL3, reference compound]",Induction of cell death in HRPTEpiCs,[4],efficiently triggered cell death
"CCCCS(=N)(=O)CCC(N)C(=O)O [BSO, L-buthionine sulphoximine]",Induction of cell death through GSH depletion,Pfa1 cells [2],efficiently triggered rapid cell death
CN1C(=O)NC(Cc2c[nH]c3c(Cl)cccc23)C1=O (stereo not drawn) [Nec1s],Rescue of cell death in response to Gpx4 deletion,[1],did not protect
CCOc1ccccc1-n1c(C(C)N2CCN(C(=O)COc3ccc(Cl)cc3)CC2)nc2ccccc2c1=O (stereo not drawn) [erastin],Induction of cell death through GSH depletion,Pfa1 cells [2],efficiently triggered rapid cell death
Clc1cccc(CN=C2Nc3ccccc3NC23CCNCC3)c1 [Liproxstatin-1],IC50,CYP450 1A,> 25 µM
same,Effect on necroptosis,L929 cells,does not prevent necroptosis
same,IC50,CYP450 2D6,4.1 µM
same,Rescue of cell death induced by staurosporine and H2O2,Pfa1 cells [5],fails to rescue cell death
same,Effect on lipid peroxidation (BODIPY 581/591 C11 oxidation),Gpx4−/− cells,completely prevents lipid peroxidation
same,Median survival,"CreERT2;Gpx4fl/fl mice; vehicle-treated 11 days, P <0.0001",14 days
same,TUNEL+ cells in kidney compared with vehicle,CreERT2;Gpx4fl/fl mice; day 9 after TAM treatment,strongly reduced number of TUNEL+ cells
same,Protection against FINs,"Pfa1 cells [2]; Liproxstatin-1 200 nM, BSO 10 μM, erastin 1 μM, RSL3 0.5 μM, 24 h",protects against FINs
same,"Tissue injury (AST/ALT, necrotic area)",C57BL/6J mice,mitigated tissue injury
same,Effect on RSL3-induced BODIPY 581/591 C11 oxidation,HRPTEpiCs,could be blocked
same,Cytotoxicity in HepG2 cells TC50,HepG2 cells,6 µM
same,Protection from RSL3-induced cell death,[4]; Liproxstatin-1 100 nM,able to protect
same,IC50,CYP450 3A4,> 25 µM
same,Rescue of cell death in response to Gpx4 deletion,[1],inhibit ferroptosis in the low nanomolar range
same,IC50,CYP450 2C9,> 25 µM
same,IC50,hERG channel,> 25 µM
same,IC50,CYP450 2C19,> 25 µM
same,Bioavailability,Mouse pharmacokinetics,52%
same,C,Mouse pharmacokinetics; i.v. 1 mg kg^−1,0.4 µg/mL
same,MRTINF (mean residence time extrapolated to infinity),Mouse pharmacokinetics; i.v. 1 mg kg^−1,4.9 h
same,Total Cl,Mouse pharmacokinetics; i.v. 1 mg kg^−1,128 ml h^−1 and 66 ml min^−1 kg^−1
same,V,Mouse pharmacokinetics; i.v. 1 mg kg^−1,849 mL
same,Vss,Mouse pharmacokinetics; i.v. 1 mg kg^−1,629 mL
same,t1/2,Mouse pharmacokinetics; i.v. 1 mg kg^−1,4.6 h
same,Cmax,Mouse pharmacokinetics; p.o. 5 mg kg^−1,0.08 µg/mL
same,Tmax,Mouse pharmacokinetics; p.o. 5 mg kg^−1,2 h
CCCCCCCCCCCCCCCCOCC(COCC(F)(F)F)OP(=O)(O)OC (stereo not drawn) [MJ33],Rescue of cell death in response to Gpx4 deletion,[1],prevented cell death
CC(C)c1ccc2c(c1)c(SC(C)(C)C)c(CC(C)(C)C(=O)O)n2Cc1ccc(Cl)cc1 [MK886],Rescue of cell death in response to Gpx4 deletion,[1],prevented cell death
"Cc1c(C)c2c(c(C)c1O)CC[C@@](C)(CCC[C@H](C)CCC[C@H](C)CCCC(C)C)O2 [αToc, α-tocopherol]",Prevention of cell death elicited by FINs,Pfa1 cells [2]; 24 h,can be prevented
same,Rescue of cell death of PZL cells on Gpx4 deficiency,[3],rescued
same,Rescue of cell death in response to Gpx4 deletion,[1],cell death could also be inhibited
"CC(=O)N(O)CCCCCNC(=O)CCC(=O)N(O)CCCCCNC(=O)CCC(=O)N(O)CCCCCN [DFO, deferoxamine]",Effect on lipid peroxidation (BODIPY 581/591 C11 oxidation),Gpx4−/− cells,could be ameliorated
same,Prevention of cell death elicited by FINs,Pfa1 cells [2]; 24 h,can be prevented
same,Rescue of cell death in response to Gpx4 deletion,[1],cell death could also be inhibited
c1ccc2c(c1)SCc1c-2[nH]c2ccccc12 [PD146176],Rescue of cell death in response to Gpx4 deletion,[1],prevented cell death
"CN1C(=O)C(Cc2c[nH]c3ccccc23)NC1=S (stereo not drawn) [Nec1, necrostatin-1]",Prevention of ferroptosis in Rip1−/− cells,Rip1−/− cells,ferroptosis could be prevented
same,Prevention of cell death elicited by FINs,Pfa1 cells [2]; 24 h,can be prevented
same,Rescue of cell death in response to Gpx4 deletion,[1],rescued Gpx4^−/− cells from cell death
CC(c1cc2ccccc2s1)N(O)C(N)=O (stereo not drawn) [zileuton],Rescue of cell death in response to Gpx4 deletion,[1],prevented cell death
